Values after ≈ are worked out from the molar mass of the structure shown. Active and inactive are the calls of the source. The rule behind the calls is not given here.
Columns and labels:
[1] = system: Mycobacterium tuberculosis; test: Antitubercular activity against log phase culture of Mycobacterium tuberculosis H37Rv ATCC 27294 by agar dilution method; assay type: functional
Outline: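 H37Rv (ATCC27294) was tested by agar dilution, with the compound serially diluted from 50 to 0.78 in duplicate. MIC was taken as the lowest concentration giving complete growth inhibition.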

[2] = Cytotoxicity against HEK293T cells assessed as cellular growth at 100 uM by MTT assay; assay type: cell-based, HEK-293T; settings: human, read-out: Activity
Outline: (§1)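 HEK293T cells were exposed to compound at 25 and 100 and read out by MTT assay.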

[3] = system: Mycobacterium tuberculosis; test: Antitubercular activity against non-culturable Mycobacterium tuberculosis assessed as log reduction in dormant cell viability at 10 ug/mL measured for 7 days by MPN assay relative to control; assay type: functional
Outline: (§2)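 Bacilli were grown in potassium-deficient Sauton's medium with ADC and 0.05% Tween-80 at 37 °C and 200 rpm. Dormancy was confirmed by failure to form colonies on agar-solidified Sauton's. Non-culturable cells were washed and exposed to compound for 7 days, then resuscitated in liquid Sauton's alongside untreated cells. Recovered cell concentration was estimated by Most Probable Number assay with statistical treatment.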

[4] = Cytotoxicity against HEK293T cells assessed as cellular growth at 25 uM by MTT assay; assay type: cell-based, HEK-293T; settings: human, read-out: Activity; outline: as §1
[5] = system: Mycobacterium tuberculosis; test: Ratio of nitazoxanide MIC to compound MIC for log phase culture of Mycobacterium tuberculosis H37Rv ATCC 27294; assay type: functional
[6] = system: Mycobacterium tuberculosis; test: Antitubercular activity against non-culturable Mycobacterium tuberculosis assessed as reduction in dormant cell viability at 10 ug/mL measured for 7 days by MPN assay; assay type: functional, organism-based; outline: as §2
[7] = Therapeutic index, ratio of cytotoxicity against HEK293T cells to MIC for log phase culture of Mycobacterium tuberculosis H37Rv ATCC 27294; assay type: cell-based, HEK-293T; settings: human, read-out: TI

Structure (SMILES) | MIC [1] [µM] | viability at 100 µM [2] [%] | FC [3] | viability at 25 µM [4] [%] | Ratio [5] | Activity [6] | selectivity ratio [7]
CC(C)c1cc(C(=O)Nc2ncc([N+](=O)[O-])s2)c(OC(=O)c2ccccc2)c(C(C)C)c1 | > 110 | – | – | – | – | – | –
O=C(Nc1nc2ccc([N+](=O)[O-])cc2s1)c1ccc([N+](=O)[O-])o1 | 150 (≈ 50 µg/mL) | 43.3 | 1 | 100 | – | – | –
CC(=O)Oc1cc(Cl)ccc1C(=O)Nc1ncc([N+](=O)[O-])s1 | 36.6 (≈ 12.5 µg/mL) | 83.5 | – | 100 | 4.4 | – | –
O=C(Oc1ccc(Cl)cc1C(=O)Nc1ncc([N+](=O)[O-])s1)c1ccccc1 | 15.5 (≈ 6.25 µg/mL) | 23.7 | – | 72.2 | – | – | –
O=C(Nc1ncc([N+](=O)[O-])s1)c1ccc(Cl)cc1O | > 167 | – | – | – | – | – | –
COc1ccc(O)c(C(=O)Nc2ncc([N+](=O)[O-])s2)c1 | 84.7 (≈ 25 µg/mL) | 100 | – | 100 | – | – | –
O=C(Nc1ncc([N+](=O)[O-])s1)c1ccc(-c2ccc(Br)cc2)o1 | 31.7 (≈ 12.5 µg/mL) | 70.3 | – | 89.1 | – | – | –
CO[C@H]1/C=C/O[C@@]2(C)Oc3c(C)c(O)c4c(O)c(c(/C=N/N5CCN(C)CC5)c(O)c4c3C2=O)NC(=O)/C(C)=C\C=C\[C@H](C)[C@H](O)[C@@H](C)[C@@H](O)[C@@H](C)[C@H](OC(C)=O)[C@@H]1C [RIFAMPIN] | 0.48 (≈ 0.395 µg/mL) | – | – | – | – | Active | –
O=C(Oc1c(C(=O)Nc2ncc([N+](=O)[O-])s2)cc([N+](=O)[O-])cc1[N+](=O)[O-])c1ccccc1 | > 109 | – | – | – | – | – | –
O=C(Oc1cc(Cl)ccc1C(=O)Nc1ncc([N+](=O)[O-])s1)c1ccccc1 | > 124 | – | – | – | – | – | –
CC(=O)Oc1c(C(=O)Nc2ncc([N+](=O)[O-])s2)cc(C(C)C)cc1C(C)C | 63.9 (≈ 25 µg/mL) | 20.6 | – | 45.9 | 2.54 | – | –
O=C(Oc1c(Cl)cc(Cl)cc1C(=O)Nc1ncc([N+](=O)[O-])s1)c1ccccc1 | 28.5 (≈ 12.5 µg/mL) | 61.6 | – | 100 | – | – | –
NNC(=O)c1ccncc1 [ISONIAZID] | 0.72 (≈ 0.0987 µg/mL) | – | – | – | – | Active | –
O=C(Nc1ncc([N+](=O)[O-])s1)c1ccc(-c2ccc(Cl)cc2)o1 | 17.9 (≈ 6.25 µg/mL) | 74.1 | – | 75 | – | – | –
COc1ccc(OC(=O)c2ccccc2)c(C(=O)Nc2ncc([N+](=O)[O-])s2)c1 | 15.6 (≈ 6.25 µg/mL) | 67.6 | – | 100 | – | – | –
CC(=O)Oc1ccc(Cl)cc1C(=O)Nc1ncc([N+](=O)[O-])s1 | 18.3 (≈ 6.25 µg/mL) | 31.1 | – | 59.5 | 8.9 | – | –
O=C(Nc1ncc([N+](=O)[O-])s1)c1ccc([N+](=O)[O-])o1 | 5.48 (≈ 1.56 µg/mL) | 67.3 | 1 | 87.4 | 29 | – | > 20
O=C(Nc1ncc([N+](=O)[O-])s1)c1cc(Cl)cc(Cl)c1O | 74.8 (≈ 25 µg/mL) | 23.5 | – | 100 | – | – | –
O=C(Nc1ncc([N+](=O)[O-])s1)c1ccco1 | 206 (≈ 49.2 µg/mL) | – | – | – | – | – | –
CC(=O)Oc1ccccc1C(=O)Nc1ncc([N+](=O)[O-])s1 [NITAZOXANIDE] | 163 (≈ 50 µg/mL) | – | – | – | – | – | –
CC(=O)Oc1c(Cl)cc(Cl)cc1C(=O)Nc1ncc([N+](=O)[O-])s1 | 66.5 (≈ 25 µg/mL) | 95.1 | – | 100 | 2.44 | – | –
O=C(Nc1ncc([N+](=O)[O-])s1)c1ccc(-c2ccc([N+](=O)[O-])cc2)o1 | 17.3 (≈ 6.25 µg/mL) | 79.2 | – | 88.4 | – | – | –
CC(C)c1cc(C(=O)Nc2ncc([N+](=O)[O-])s2)c(O)c(C(C)C)c1 | 17.9 (≈ 6.25 µg/mL) | 7.1 | – | 29.4 | – | – | –
COc1ccc(OC(C)=O)c(C(=O)Nc2ncc([N+](=O)[O-])s2)c1 | 74.1 (≈ 25 µg/mL) | 94.1 | – | 100 | 2.19 | – | –
Cc1ccc(-c2ccc(C(=O)Nc3ncc([N+](=O)[O-])s3)o2)cc1 | 19 (≈ 6.25 µg/mL) | 91.5 | – | 94.1 | – | – | –
O=C(Nc1ncc([N+](=O)[O-])s1)c1cc(Cl)ccc1O | 20.9 (≈ 6.25 µg/mL) | 63 | – | 100 | – | – | –
COOc1ccc(-c2ccc(C(=O)Nc3ncc([N+](=O)[O-])s3)o2)cc1 | 72.4 (≈ 26.2 µg/mL) | 95.7 | – | 100 | – | – | –
O=C(Nc1ncc([N+](=O)[O-])s1)c1ccc([N+](=O)[O-])s1 | 20.8 (≈ 6.25 µg/mL) | 35.9 | – | 100 | – | – | –
O=C(Nc1ncc([N+](=O)[O-])s1)c1cccs1 [TENONITROZOLE] | 24.5 (≈ 6.25 µg/mL) | 93.4 | – | 100 | – | – | –

From ChEMBL document CHEMBL2203045, “Development of 5-nitrothiazole derivatives: identification of leads against both replicative and latent Mycobacterium tuberculosis” (Bioorg Med Chem Lett, 2012)
